Bioassay records: PubChem BioAssay, The Scripps Research Institute Molecular Screening Center
PRMT1 inh: PRMT1 (human) inhibition, primary screen | inhibition, % at 2.79 µM | Q99873 | recombinant PRMT1, activity-based probe fluorescence polarization | actives 1.3% (n = 370,000);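 active = inhibition above about 21% made by adding two undisclosed values, limit read from the data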
UHRF1 binding: human UHRF1 methylated DNA binding inhibitors; Q96T88; UHRF1 binding to methylated oligo, TR-FRET; inhibition, % at 4.4 µM; actives 0.75% (n = 370,000); in the data active = inhibition above about 21%;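 also: UHRF1 SRA domain binding a hemimethylated CpG hairpin DNA probe; 0% = median of test compound wells and 100% = reference inhibitor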
Target sequence (Q96T88 whole entry, looked up, the tested form may be a part): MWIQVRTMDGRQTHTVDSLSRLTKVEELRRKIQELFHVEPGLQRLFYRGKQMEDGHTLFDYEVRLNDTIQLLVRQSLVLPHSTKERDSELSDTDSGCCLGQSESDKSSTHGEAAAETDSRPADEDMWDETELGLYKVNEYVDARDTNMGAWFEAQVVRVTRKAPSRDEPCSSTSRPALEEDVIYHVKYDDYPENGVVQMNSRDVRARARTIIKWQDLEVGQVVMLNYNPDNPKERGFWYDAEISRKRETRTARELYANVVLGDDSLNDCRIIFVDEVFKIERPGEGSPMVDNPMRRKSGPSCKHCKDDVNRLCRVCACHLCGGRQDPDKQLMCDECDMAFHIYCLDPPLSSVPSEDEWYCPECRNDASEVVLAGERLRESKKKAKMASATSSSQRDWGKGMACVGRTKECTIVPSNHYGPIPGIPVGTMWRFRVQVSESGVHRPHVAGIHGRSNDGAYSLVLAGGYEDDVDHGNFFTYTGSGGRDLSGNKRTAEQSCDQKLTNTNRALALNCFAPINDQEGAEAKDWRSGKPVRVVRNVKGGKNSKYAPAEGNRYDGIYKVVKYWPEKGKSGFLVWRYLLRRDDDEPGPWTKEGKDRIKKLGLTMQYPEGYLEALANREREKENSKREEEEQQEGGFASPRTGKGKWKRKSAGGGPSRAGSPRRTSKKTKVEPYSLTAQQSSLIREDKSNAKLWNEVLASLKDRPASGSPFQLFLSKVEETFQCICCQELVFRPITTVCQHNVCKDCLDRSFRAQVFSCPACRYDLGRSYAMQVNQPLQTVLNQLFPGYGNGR
RBBP9 inhibitor: inhibitors of human serine hydrolase RBBP9; O75884; recombinant RBBP9, FP-Rh probe fluorescence polarization; actives 0.2% (n = 220,000); inhibition, % at 7.94 µM; AID 1515;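 active = inhibition above the campaign mean of all tested compounds plus 3 SD, cut at about 14% in these data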;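 also: plate controls were DMSO wells with RBBP9 for no effect and wells lacking RBBP9 protein for full effect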
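System: RBBP9 protein / Buffer or medium: Tris/NaCl buffer pH 8.0 with 0.1% Pluronic / Probe or stimulus: Serine-hydrolase probe FP-Rh, 375 nM pre-mixing / Dosing: 7.94 µM single dose, 0.794% DMSO / Times: enzyme-compound preincubation 30 min, then probe labeling 45 min, 25 °C / Technique: fluorescence polarization (mP), excitation 525 nm, emission 598 nm / Replication: singlicate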
ABHD5-PLIN5 inh: blocks binding of human ABHD5 to perilipin-5 | Q00G26+Q8WTS1 | Split G. princeps luciferase complementation, luminescence, 4 h | inhibition, % at 4 µM | actives 0.78% (n = 360,000);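 active = inhibition above the mean inhibition across every tested compound plus 3 SD, cut at about 22% in these data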;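 also: 0% = DMSO only wells and the 100% control is not disclosed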
LEDGF integ inh: blocks HIV-1 LEDGF/p75-dependent DNA integration; AID 743269; actives 0.64% (n = 370,000); inhibition, % at 3.7 µM; TR-FRET IN-LEDGF/p75 DNA integration, Eu/Cy5;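 active = inhibition above the screen-wide mean plus 3 SD, cut at about 13% in these data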;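 also: signal is the Cy5 over europium emission ratio at 671 and 618 nm; 0% = plate median of compound wells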
MBD2 inh: blocks human MBD2 binding to methylated DNA. Q9UBB5. TR-FRET, MBD2 binding to methylated oligonucleotide. inhibition, % at 4.4 µM. actives 0.31% (n = 370,000). AID 686964; in the data active = inhibition above about 13%
Numbers without * were called inactive; x = no result given. A selection: hits, their analogues and other compounds. The true share with any hit is near 3.1%.

SMILES	PRMT1 inh	UHRF1 binding	RBBP9 inhibitor	ABHD5-PLIN5 inh	LEDGF integ inh	MBD2 inh
N#Cc1c(-c2ccccc2)nc(SCC(=O)N(c2ccccc2)c2ccccc2)[nH]c1=O	8	2	-7	-2	-2	0
C/C(=N\NC(=O)c1cc(O)cc(O)c1)c1ccc(NC(=O)Cc2ccccc2)cc1	7	46*	x	-1	16*	12
Cc1nc(N)sc1-c1csc(Nc2ccccc2)n1	19	0	4	-11	1	7
COc1ccccc1NC(=O)CN1CCN(C(=O)c2ccco2)CC1	1	27*	1	-2	1	0
COC[C@@H]1CCCN1c1ccc2c(c1)O[C@@H]1CCN(C1)S2(=O)=O	0	9	x	x	1	7
CCOC(=O)CCCCC(=O)c1[nH]c(=O)[nH]c1CSc1nc(-c2ccccc2)c(C#N)c(=O)[nH]1	10	-2	0	4	15*	-1
COc1cc(C2C(C#N)=C(N)N(c3ccc(F)cc3)C3=C2S(=O)(=O)CC3)ccc1O (configuration not stated)	25*	3	-2	1	7	-5
CC(=O)Nc1ccc(C(=S)NCc2ccco2)cc1	0	-2	-2	-1	1	-6
CCN(CC)c1ccc(-c2nnc(SCC(=O)N(CCOC)c3c(N)n(CC(C)C)c(=O)[nH]c3=O)o2)cc1	-4	80*	x	8	-1	1
NCCC(=O)Nc1ccc(Cl)cc1C(=O)c1ccc[nH]1	3	0	x	x	-5	2
Cc1nnc(SCC2=C(C(=O)O)N3C(=O)C(NC(=O)Cc4ccccc4)C3SC2)s1 (configuration not stated)	25*	1	x	1	-4	2
COC(=O)c1ccc(N2NC(=O)/C(=C/c3ccc(-c4ccc(Cl)c(C(=O)O)c4)o3)C2=O)cc1	19	39*	-6	6	11	9
O=C(NC1CCCC1)c1ccccc1OCc1ccccc1	-2	39*	-8	-2	2	0
C[C@H](CS)C(=O)N1CCC[C@H]1C(=O)O	9	1	-4	-3	84*	3
OC(COCC1COc2ccccc2O1)CN1CCCCC1 (configuration not stated)	2	8	-1	4	-1	6
Cc1ccc(CN(Cc2ccco2)C(=S)NCC(=O)O)cc1	5	22*	-6	-5	0	6
COC(=O)c1n[nH]nc1-c1ccccc1	1	22*	-3	-3	0	2
CC1CCN(S(=O)(=O)c2ccc3c(c2)c(=O)c(C(=O)N2CCOCC2)cn3C)CC1	-1	-1	x	0	-2	1
CCOc1ccc2ccccc2c1/C=N/NC(=O)CNC(=O)Cc1ccccc1	0	23*	-4	10	-1	2
CCN1/C(=C/C=C/C=C/c2sc3ccccc3[n+]2CC)Sc2ccccc21	x	x	-36	x	x	x
C[C@H]1[C@@H](NCC2CCCCC2)CC[C@@]23CCCN2C(=O)CCC[C@@H]13	-3	-2	x	x	3	2
CCOc1ccc(S(=O)(=O)N2CCN(Cc3ccco3)CC2)cc1	2	27*	x	1	6	7
Cc1cccc(/N=C/c2c(O)ccc3oc4c(c23)CCCC4)n1	x	x	-5	-4	x	x
Cc1cc(NC(=O)CN(C)C)c([N+](=O)[O-])cc1C	1	42*	0	1	-4	1
Cc1ccc[n+](-c2[nH]c(=O)sc2/C=N/N=C(\[O-])CCn2c3ccccc3c3ccccc32)c1	11	1	-3	2	-5	-7
SMILES	PRMT1 inh	UHRF1 binding	RBBP9 inhibitor	ABHD5-PLIN5 inh	LEDGF integ inh	MBD2 inh
C[C@H](CO)N1C[C@H](C)[C@H](CN(C)C(=O)OCc2ccccc2)OCc2cnnn2CCCC1=O	3	24*	x	-3	-3	4
CCCCc1c(-c2ccccc2OC)ncn1C1CCCCC1	-4	-1	x	x	1	1
CCOC(=O)C1CCN(C(=O)CSc2nccc(C)n2)CC1	5	65*	-3	2	-4	-4
CC1CCCCN1C(=O)Cc1ccc(Cl)cc1 (configuration not stated)	1	2	2	2	-1	5
N#Cc1cccc(C=C(C(=O)c2ccccc2)c2ccccc2)c1	2	-2	x	22*	-3	2
CC(C)NC(=O)c1ccc(CSCc2ccccc2Cl)o1	-6	25*	x	7	-3	1
CC(C)Cc1nnc(NC(=O)CCC(=O)Nc2ccc(Cl)cc2)s1	4	-1	x	4	-2	-5
COC(=O)[C@@]1(C(C)C)N=C(c2cc(OC)c(OC)c(OC)c2)[C@]2(O1)C(=O)N(Cc1ccc(OC)cc1)c1ccc(Br)cc12	-6	-1	x	-1	7	-3
C/C=C/C(=O)Nc1cccc(C2=NOC3(C2)C[C@@H](C(N)=O)N(C(=O)c2cc([N+](=O)[O-])cc([N+](=O)[O-])c2C)C3)c1 (some centres not stated)	1	4	x	-1	3	1
Nc1nnc(N)c2ccccc12	-4	-1	-7	3	2	-11
O=C(NCC1COCCO1)C1CCN(S(=O)(=O)c2ccc(Br)s2)CC1 (configuration not stated)	0	2	x	x	-3	5
COc1cccc(CNC(=O)Cn2c(-c3ccccc3)cc(C(C)=O)c2C)c1	-2	0	x	x	-3	1
CC1=NOC(=O)/C1=C\c1ccc(-c2ccc(Cl)c(C(=O)O)c2)o1	10	28*	-4	9	7	5
COc1cc(SC)ccc1C(=O)Nc1ccon1	24*	5	-10	-6	2	5
O=P(c1ccccc1)(c1ccccc1)c1cc(S(=O)(=O)O)ccc1O	-1	27*	x	-2	2	6
CC(=O)N1CCN(c2ccc(NCc3ccc(Br)o3)cc2)CC1	5	-3	x	-12	28*	-5
O=C(O)CSCC(=O)Nc1ccc(-c2nc3ccccc3s2)cc1	36*	-2	-7	-3	-5	0
Cc1ccc(C)c(/C=N/n2cc(-c3ccccc3)[nH]c2=S)c1	24*	4	-9	-10	-3	1
CC(C)(C)NC(=O)C1N(c2cccnc2)C(=O)C2C(C(=O)Nc3ccccc3F)C3(C)C=CC21O3 (configuration not stated)	22*	-3	-9	4	-2	-1
O=C(CC1C(=O)NCCN1Cc1ccoc1)NCCCn1ncc2ccccc21 (configuration not stated)	2	-1	-8	33*	2	0
